Test results published in ChEMBL document CHEMBL5715960, “Epigenetic Co-Deregulation of EZH2/TET1 is a Senescence-Countering, Actionable Vulnerability in Triple-Negative Breast Cancer” (Theranostics, 2019).
The source made the active and inactive calls. The calls are words filed in the database; no cut-off is given here.

What was measured:
[1] = system: MDA-MB-231; assay: Cytotoxicity against human MDA-MB-231 cells upto 0.5 ug/ml; assay type: functional, cell-based; conditions: dose <= 0.5 µg/ml
[2] = system: MDA-MB-436; assay: Cytotoxicity against human MDA-MB-436 cells upto 0.5 ug/ml; assay type: functional, cell-based; conditions: dose <= 0.5 µg/ml
[3] = system: MDA-MB-231; assay: Antiproliferative activity against human MDA-MB-231 cells assessed as increase in global H3K9me3 expression level by immunoblot analysis; assay type: functional, cell-based
In short: (§1)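 Cells exposed to GSK343 at 2 µM (standard level unless stated otherwise), lysed and immunoblotted; α-tubulin and total H3 as loading controls.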

[4] = system: MDA-MB-436; assay: Antiproliferative activity against human MDA-MB-436 cells assessed as increase in global H3K9me3 expression level by immunoblot analysis; assay type: functional, cell-based; in short: as §1
[5] = system: BT-474; assay: Antiproliferative activity against human BT-474 cells assessed as increase in global H3K9me3 expression level by immunoblot analysis; assay type: toxicity, cell-based; in short: as §1
[6] = system: MCF7; assay: Antiproliferative activity against human MCF7 cells assessed as increase in global H3K9me3 expression level by immunoblot analysis; assay type: toxicity, cell-based; in short: as §1

Structure (SMILES) | Activity [1] | Activity [2] | Activity [3] | Activity [4] | Activity [5] | Activity [6]
COc1cccc2c1C(=O)c1c(O)c3c(c(O)c1C2=O)C[C@@](O)(C(=O)CO)C[C@@H]3O[C@H]1C[C@H](N)[C@H](O)[C@H](C)O1 | inactive | inactive | – | – | – | –
Nc1nccc2c1ncn2[C@@H]1C=C(CO)[C@@H](O)[C@H]1O | – | – | Active | inactive | Non-Toxic | Non-Toxic
